Measured values of several laboratories.
Lines come from different studies, so protocols differ.
Organism: Plasmodium falciparum
Effect on: parasite growth

SMILES | technique | strain | time | notes | measurement | value
CCCCCCCCNC(C)C(O)c1ccc(SC(C)C)cc1 (centres unmarked) | – | K1 | – | drug-resistant strain, blood stage | IC50 | 5.1 nM
N=C(CC(O)c1cc2c(F)cc(F)cc2c2cc(C(F)(F)F)ccc12)Nc1ccc(-c2ccc(F)cc2)cc1 (centres unmarked) | ELISA | 3D7 | 72 h | blood stage | IC50 | 8.1 nM
CCN(CC)CCCC(C)Nc1ccnc2cc(Cl)ccc12 (centres unmarked) | – | DD2 | – | drug-resistant strain | IC50 | 76.8 nM
C[C@@H]1CC[C@H]2[C@@H](C)C(=O)O[C@@H]3O[C@@]4(C)CC[C@@H]1[C@]32OO4 | – | DD2 | 72 h | drug-resistant strain, blood stage | IC50 | 9.1 nM
N=C(CC(O)c1cc2c(F)cc(F)cc2c2cc(C(F)(F)F)ccc12)NCc1ccc(F)cc1 (centres unmarked) | ELISA | 3D7 DD2 | – | blood stage | IC50 | > 100 nM
COc1cc(/C=C2\CCC/C(=C\c3ccc(O)c(OC)c3)C2=O)ccc1O | – | K1 | – | drug-resistant strain, blood stage | EC50 | 1300 nM
C[C@@H]1CC[C@H]2[C@@H](C)C(=O)O[C@@H]3O[C@@]4(C)CC[C@@H]1[C@]32OO4 | – | NF54 | – | blood stage | IC50 | 11.2 nM
COc1cc(/C=C/C(=O)C(=Cc2ccc([N+](=O)[O-])cc2)C(=O)/C=C/c2ccc(O)c(OC)c2)ccc1O | – | K1 | – | drug-resistant strain, blood stage | EC50 | 9100 nM
N=C(CC(O)c1cc2c(F)cc(F)cc2c2cc(C(F)(F)F)ccc12)Nc1ccc(Br)c(F)c1 (centres unmarked) | ELISA | 3D7 | 72 h | blood stage | IC50 | 5.3 nM
CCN(CC)CCCC(C)Nc1ccnc2cc(Cl)ccc12 (centres unmarked) | – | K1 | – | drug-resistant strain, blood stage | EC50 | 530 nM
N=C(CC(O)c1cc2c(F)cc(F)cc2c2cc(C(F)(F)F)ccc12)Nc1cccc(F)c1 (centres unmarked) | ELISA | 3D7 DD2 | – | blood stage | IC50 | ~2 nM
N=C(N)N/N=C/c1c(Cl)cccc1Cl | – | DD2 | – | drug-resistant strain, blood stage | IC50 | 1310 nM
COc1cc(/C=C2\CC/C(=C\c3ccc(O)c(OC)c3)C2=O)ccc1O | – | K1 | – | drug-resistant strain, blood stage | EC50 | 1470 nM
N=C(CC(O)c1cc2c(F)cc(F)cc2c2cc(C(F)(F)F)ccc12)Nc1ccc(N2CCC(F)(F)CC2)cc1 (centres unmarked) | ELISA | 3D7 | 72 h | blood stage | IC50 | 33.6 nM
COc1cc(/C=C/C(=O)/C=C/c2ccc(O)c(OC)c2)ccc1O | – | K1 | – | drug-resistant strain, blood stage | EC50 | 2530 nM
CCN1CCN(Cc2ccc(Nc3nc4ccc(Oc5ccnc(NC(=O)C6CCN(C)CC6)c5)cc4n3C)cc2C(F)(F)F)CC1 | flow cytometry | DD2 | 72 h | blood stage | IC90 | 166 nM
CO[C@H]1C[C@H](O[C@@H]2/C(C)=C/C[C@@H]3C[C@@H](C[C@]4(CC[C@H](C)[C@@H](C5CCCCC5)O4)O3)OC(=O)[C@@H]3C=C(C)/C(=N/O)[C@H]4OC/C(=C\C=C\[C@@H]2C)[C@]43O)O[C@@H](C)[C@@H]1O | – | DD2 | – | drug-resistant strain, blood stage | IC50 | 179 nM
N=C(CC(O)c1cc2c(F)cc(F)cc2c2cc(C(F)(F)F)ccc12)Nc1cc(F)c(F)c(F)c1 (centres unmarked) | ELISA | 3D7 | 72 h | blood stage | IC50 | 8.7 nM
CO[C@H]1/C=C/O[C@@]2(C)Oc3c(C)c(O)c4c(O)c(c(/C=N/N5CCN(C)CC5)c(O)c4c3C2=O)NC(=O)/C(C)=C\C=C\[C@H](C)[C@H](O)[C@@H](C)[C@@H](O)[C@@H](C)[C@H](OC(C)=O)[C@@H]1C | – | DD2 | – | drug-resistant strain, blood stage | IC50 | 573 nM
COc1cc(/C=C/c2cc(/C=C/c3ccc(O)c(OC)c3)n(-c3ccc(Cl)cc3Cl)n2)ccc1O | – | K1 | – | drug-resistant strain, blood stage | EC50 | 25900 nM
